Shown are actives, neighbours in structure and some others; about 5.4% of the full set was active somewhere.
HePTP inh = inhibitors of human HePTP phosphatase, primary screen, biochemical, absorbance, leukemia target; Tyrosine-protein phosphatase non-receptor type 7 (Homo sapiens), P35236; inhibition, % at 20 µM; AID 521, 2006; recombinant HePTP phosphatase activity, OD absorbance; hit rate 0.64% among 110,000; in the data active means inhibition above about 50%;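 further: plate controls were vehicle for no effect and reference inhibitor for full effect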
Target sequence (P35236 whole entry, looked up): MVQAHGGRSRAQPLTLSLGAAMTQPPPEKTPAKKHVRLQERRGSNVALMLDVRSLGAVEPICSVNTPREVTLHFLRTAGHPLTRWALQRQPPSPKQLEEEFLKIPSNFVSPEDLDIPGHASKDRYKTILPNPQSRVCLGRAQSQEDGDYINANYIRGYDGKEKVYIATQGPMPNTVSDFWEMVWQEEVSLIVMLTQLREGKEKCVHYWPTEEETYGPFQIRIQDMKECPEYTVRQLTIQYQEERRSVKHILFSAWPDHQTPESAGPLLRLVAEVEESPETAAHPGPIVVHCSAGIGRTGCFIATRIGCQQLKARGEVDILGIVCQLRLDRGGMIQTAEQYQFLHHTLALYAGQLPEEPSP
PostGolgi ctrl = growth inhibition of yeast control strain, primary screen, counter-screen for post-Golgi transport modulator project; efflux-deficient yeast background strain, growth absorbance A615, 16 h; hit rate 5% among 98,000; AID 738, 2007; inhibition, % at 10 µM
PLAP act = PLAP enzyme activators, biochemical, luminescence, HTS; activation fold at 20 µM; Alkaline phosphatase, placental type (Homo sapiens), P05187; AID 696, 2007; hit rate 1.2% among 96,000; purified PLAP enzyme, luminescent substrate read-out; active compounds read high; in the data active means activation fold above about 2
Ecoli tolC = growth inhibitors of E. coli tolC mutant, primary screen, strain BW25113 ΔtolC::kan, 384-well. OD615. growth inhibition, % at 10 µM (by protocol). hit rate 2.2% among 65,000. AID 573, 2007;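 active means growth inhibition at or above a cutoff equal to the mean over every tested compound plus 3 SD, cut at about 60% in these data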;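 further: growth measured after 20 h incubation at 37 °C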
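Test system: tolC-deleted E. coli BW25113 | Medium: LB with kanamycin 50 µg/mL | Compound dosing: Single concentration, 10 µM final per compound | Schedule: 37 °C, 20 h exposure | Measured by: OD at 615 nm | Evaluation: Percent growth inhibition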
PostGolgi yeast = phenotypic screen on post-Golgi transport, primary screen. post-Golgi transport phenotypic cell assay. inhibition, % at 10 µM. hit rate 0.9% among 98,000. AID 739, 2007;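 further: yeast cells grown in 1536-well plates; yeast grown about 18 h at 30C before absorbance read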
Ecoli WT expand = growth inhibitors of wild-type E. coli, primary screen, strain BW25113, expanded library, OD600; growth inhibition, % at 100 µM; hit rate 0.15% among 98,000; OD600 absorbance; AID 710, 2007;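 active means growth inhibition above about 50% at one test dose, limit read from the data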;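 further: growth measured after 20 h incubation at 37 °C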
Starred values were filed as active, the others as inactive; . = no result shown. Unless noted, no stated cut-off is given here; in the data, active means inhibition above about 30%; inactive means the rest.

SMILES	HePTP inh	PostGolgi ctrl	PLAP act	Ecoli tolC	PostGolgi yeast	Ecoli WT expand
Oc1c(Br)cc(/C=N/Nc2nnc3c(n2)[nH]c2ccccc23)c(Br)c1O	89*	.	.	.	.	.
Cc1cccc(C)c1OCC(=O)NN=Cc1ccc(O)cc1	2	.	.	.	.	.
COc1ccc(S(=O)(=O)NNC(=O)c2cc3cc4ccccc4nc3s2)cc1	.	-11	2*	.	9	2
COc1ccc(-n2c(N)c(C(=O)NCC3CCCO3)c3nc4ccccc4nc32)c(OC)c1 (stereo not drawn)	2	1	2*	26	-8	-7
CCOC(=O)C1=C(CSCC(=O)OC)NC(=O)NC1c1cc(C)ccc1C (stereo not drawn)	.	13	1.1	.	-6	0
CC(/C=C/c1ccccc1)=N\N=C1\NC(=O)C(Cc2ccccc2)S1 (stereo not drawn)	104*	.	.	.	.	.
Cn1c(NC(=O)c2ccccc2)c(-c2cccs2)c(=O)c2ccccc21	.	25	0.8	.	0	-7
CNc1nnc(CSc2nc(C)cc(C)n2)s1	.	8	0.8	-16	1	5
O=C(O)c1cc(S(=O)(=O)N2CCCCC2)ccc1F	-4	5	1	3	-1	3
Cc1cccc(-n2ncc3c(N(C)Cc4ccccc4)ncnc32)c1	0	.	.	93*	.	.
Cc1onc(-c2ccccc2Cl)c1C(=O)Nc1sc2c(c1C(N)=O)CCCC2	6	.	.	.	.	.
C=CCSc1nccc(-c2nn(-c3ccc(C)cc3)ccc2=O)n1	.	34*	1.3	.	2	-20
O=C(Nc1cc2c(s1)CCCC2)c1ccccc1	2	.	.	.	.	.
CCOc1ccc(NC(=O)N2CCC(c3ccc(C)cc3)C2)cc1 (stereo not drawn)	.	36*	0.9	.	-24	-1
COc1cccc(-c2cc(C(=O)N3CCc4ccccc4C3)no2)c1	13	21	1.2	90*	1	-8
Cc1cc(NC(=O)c2cccc(S(=O)(=O)N(C)C)c2)n(-c2ccccn2)n1	.	14	0.9	.	4	-3
Cc1[nH][nH]c(=O)c1C(c1ccc(-c2ccc(Cl)c(Cl)c2)o1)c1c(C)[nH][nH]c1=O	.	7	2.9*	.	0	11
COc1cc2nc(NCC3CCCO3)n3nc(-c4cccnc4)nc3c2cc1OC (stereo not drawn)	-9	29	2*	16	-3	-2
CSc1nsc(SC)c1C(=O)N1CCN(S(=O)(=O)c2ccc(C)cc2)C1C(C)C (stereo not drawn)	-5	.	.	.	.	.
CCOC(=O)COn1c(=O)c(-c2cccs2)[n+]([O-])c2ccccc21	5	19	1	8	-3	5
Oc1ccccc1NCC(O)Cn1ccc2ccccc21 (stereo not drawn)	5	37*	1.8	55	16	7
Cc1cc(C)n(-c2nc3ccccc3nc2N2CCCCCC2)n1	6	39*	1.6	74*	5	4
COc1ccccc1NC(=O)N(CCN(C)C)Cc1cc2cc(C)ccc2[nH]c1=O	5	-2	2*	-3	2	-7
Cc1ccc(CNC(=O)c2cc3c(-c4ccc(Cl)cc4)nn(C)c3s2)o1	7	53*	1.5	16	-7	-8
O=C(NCc1ccc(F)cc1)C(c1cccs1)N(C(=O)c1csnn1)C1CC1 (stereo not drawn)	-9	-2	0.9	-10	12	-3
SMILES	HePTP inh	PostGolgi ctrl	PLAP act	Ecoli tolC	PostGolgi yeast	Ecoli WT expand
CCOc1cccc(-c2nn3c(-c4cc(C)[nH]n4)nnc3s2)c1	-9	21	2.4*	25	3	2
COc1cc(C)c(C#N)c(OC)n1	3	3	1	-16	-10	-5
Cn1c(=O)oc2cc(S(=O)(=O)N3CCOCC3)ccc21	13	30	0.8	-12	2	-8
COc1ccc(-n2nnnc2SCc2nc3ccccc3s2)cc1	.	16	0.7	.	-5	-15
O=C(NCc1ccc2c(c1)OCO2)c1ccc(CN2CCOCC2)cc1	6	33*	1	-12	4	6
COCC(=O)Nc1cc(C(=O)Nc2ccccc2C)ccc1Cl	.	7	1.1	.	-2	-3
COC(=O)c1ccccc1NC(=O)c1ccc(COc2ccccc2)o1	3	36*	1.1	60	-12	-13
O=C(NN1C(=O)/C(=C/c2ccc(F)cc2)SC1=S)c1ccncc1	10	.	.	.	.	.
Cc1cc(C)nc(N2CCC(C(=O)N3CCN(c4cc(Cl)ccc4C)CC3)CC2)n1	7	43*	1.6	50	-3	-20
CCC(CC)C1C(C#N)=C(N)Oc2n[nH]c(C)c21 (stereo not drawn)	16	3	2.1*	6	-1	9
CCCS(=O)(=O)N1CCC(C(=O)NCc2ccco2)CC1	-7	11	1	-21	1	-3
c1ccc(Cn2nnnc2C(c2cccnc2)N2CCN(c3ccccc3)CC2)cc1 (stereo not drawn)	0	90*	1.4	13	92*	5
c1ccc(Cn2nnc3c(N4CCc5ccccc54)ncnc32)cc1	2	7	.	-11	1	-13
Cc1ccc(C(C)C)c(OCC(=O)Nc2ccc3c(c2)nc(CN2CCCC2)n3C)c1	.	5	2*	.	5	-3
COc1ccc(S(=O)(=O)CCC(=O)O)cc1	11	34*	0.9	-5	1	-3
Cc1ccc(-c2cc(C(=O)Nc3ccncc3)c3ccccc3n2)cc1C	2	.	.	.	.	.
CC(=O)N[C@H]1C[C@@H]1c1ccccc1	-8	-6	0.9	10	-1	9
CCOC(=O)C1=C(CSc2nc3ccccc3s2)NC(=O)NC1c1ccc(OC)cc1 (stereo not drawn)	.	42*	1.2	.	0	-10
CC1=CC(C)(C)N(S(=O)(=O)c2ccc(C)cc2)c2ccc(C)cc21	-12	60*	0.6	.	1	-9
O=C1CC(c2ccco2)CC(O)=C1C=Nc1cc(Cl)ccc1O (stereo not drawn)	7	10	2.5*	-6	20	1
CCOC(=O)CSc1nc2ccsc2c(=O)n1C1CCN(C(=O)OCC)CC1	2	21	1.2	6	-5	-5
Cc1ccc(OCC(=O)N2CCC(N3CCCCCC3)CC2)cc1	2	35*	1.4	-4	-2	3
Cc1ccc(NC(=O)CSc2nnc(-c3cnccn3)n2Cc2ccco2)cc1	3	11	0.8	0	-1	-4
O=C(O)c1ccc(-c2ccc(C=C3C(=O)c4ccccc4C3=O)o2)cc1Cl	52*	.	.	.	.	.
C=CCc1ccccc1OCC(O)CN1CCN(c2ccc(C)cc2)CC1 (stereo not drawn)	0	21	1.3	46	1	19
Cn1c(=O)oc2cc(S(=O)(=O)NCCCN3CCCC3=O)ccc21	2	-1	1.3	-12	0	0
CCc1ccc2[nH]c(=O)c(CN(Cc3ccc4c(c3)OCO4)Cc3nnnn3C3CCCC3)cc2c1	1	15	1.5	49	-2	-9
Cc1ccsc1C(=O)NNC(=O)Nc1ccc(Cl)c(Cl)c1	.	11	1	.	5	2
COc1ccc(C(=O)Nc2cccc(N(C)S(C)(=O)=O)c2)cc1OC	5	-5	1	-10	4	0

Compound activity (PubChem)
